Laboratory results reported in ChEMBL document CHEMBL3102848, “Carbamazepine derivatives with P2X4 receptor-blocking activity” (Bioorg Med Chem, 2014).

How the values were obtained:
Assay type in all cases: cell-based
[1] = target: T1, P2X purinoceptor 4 (Homo sapiens, UniProt Q99571); test: Antagonist activity at human P2X4 receptor expressed in human 1321N1 cells assessed as inhibition of ATP-induced cytosolic calcium influx preincubated for 30 mins followed by ATP addition by Fluo-4 AM dye-based fluorescence assay
T1 sequence (Q99571 whole entry): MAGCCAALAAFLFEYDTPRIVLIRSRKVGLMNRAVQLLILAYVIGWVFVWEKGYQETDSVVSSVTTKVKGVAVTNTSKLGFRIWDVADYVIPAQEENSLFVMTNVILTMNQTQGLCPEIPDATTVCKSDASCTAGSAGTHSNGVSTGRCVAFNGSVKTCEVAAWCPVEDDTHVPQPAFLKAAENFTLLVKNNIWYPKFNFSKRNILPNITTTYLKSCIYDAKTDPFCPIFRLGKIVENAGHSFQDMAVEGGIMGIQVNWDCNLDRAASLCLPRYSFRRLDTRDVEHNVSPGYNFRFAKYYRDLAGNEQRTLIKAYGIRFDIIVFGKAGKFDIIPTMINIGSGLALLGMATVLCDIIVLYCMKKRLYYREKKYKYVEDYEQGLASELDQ
Outline: (§1)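 Human P2X4 stably transfected into 1321N1 astrocytoma cells. Inhibition of ATP-induced calcium influx measured as in earlier work. Compounds were first screened at a single high concentration, chosen according to their solubility.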

[2] = target: T2, P2X purinoceptor 4 (Homo sapiens) (UniProt Q99571); test: Antagonist activity at human P2X4 receptor expressed in human 1321N1 cells assessed as inhibition of ATP-induced cytosolic calcium influx at 100 uM preincubated for 30 mins followed by ATP addition by Fluo-4 AM dye-based fluorescence assay; outline: as §1
T2 sequence (whole entry): T1 sequence (Q99571 whole entry)

[3] = target: T2, P2X purinoceptor 4 (Homo sapiens); test: Antagonist activity at human P2X4 receptor expressed in human 1321N1 cells assessed as inhibition of ATP-induced cytosolic calcium influx at 300 uM preincubated for 30 mins followed by ATP addition by Fluo-4 AM dye-based fluorescence assay; outline: as §1
[4] = target: T2, P2X purinoceptor 4 (Homo sapiens); test: Antagonist activity at human P2X4 receptor expressed in human 1321N1 cells assessed as inhibition of ATP-induced cytosolic calcium influx at 10 uM preincubated for 30 mins followed by ATP addition by Fluo-4 AM dye-based fluorescence assay; outline: as §1
[5] = target: T2, P2X purinoceptor 4 (Homo sapiens); test: Antagonist activity at human P2X4 receptor expressed in human 1321N1 cells assessed as inhibition of ATP-induced cytosolic calcium influx at 20 uM preincubated for 30 mins followed by ATP addition by Fluo-4 AM dye-based fluorescence assay; outline: as §1

| Compound | IC50 [1] [µM] | inhibition [2] [%] | inhibition [3] [%] | inhibition [4] [%] | inhibition [5] [%] |
| --- | --- | --- | --- | --- | --- |
| CN(C)C(=O)N1c2ccccc2C=Cc2ccccc21 | ≥ 100 | 49 |  |  |  |
| NC(=O)N1c2ccccc2CCc2ccccc21 | > 100 | 35 |  |  |  |
| CN1CCC(NC(=O)N2c3ccccc3C=Cc3ccccc32)CC1 | ≥ 100 | 56 |  |  |  |
| COC1=Cc2ccccc2N(C(N)=O)c2ccccc21 | > 100 | 34 |  |  |  |
| C1=Cc2ccccc2N(Cc2ccccc2)c2ccccc21 | > 100 | 34 |  |  |  |
| CCCCNC(=O)N1c2ccccc2C=Cc2ccccc21 | ≥ 100 | 49 |  |  |  |
| CC(=O)N1c2ccccc2C=Cc2ccccc21 | > 100 | 39 |  |  |  |
| O=C(Nc1ccncc1)N1c2ccccc2C=Cc2ccccc21 | > 100 | 30 |  |  |  |
| O=C(N(CCO)CCO)N1c2ccccc2C=Cc2ccccc21 | > 100 | 2 |  |  |  |
| NC(=O)N1c2ccccc2CC(O)c2ccccc21 (racemic) [LICARBAZEPINE] | > 100 | 28 |  |  |  |
| NC(=O)N1c2ccccc2C=Cc2ccc(F)cc21 | > 100 | -2 |  |  |  |
| Cc1ccc2c(c1)N(C(N)=O)c1ccccc1C=C2 | > 100 | 21 |  |  |  |
| CCOC1Cc2ccccc2N(C(N)=O)c2ccccc21 (racemic) | > 100 | 17 |  |  |  |
| CC(=O)O[C@H]1Cc2ccccc2N(C(N)=O)c2ccccc21 [ESLICARBAZEPINE ACETATE] | > 20 |  |  |  | 25 |
| O=C(N1CCC(O)CC1)N1c2ccccc2C=Cc2ccccc21 | > 100 |  |  |  |  |
| O=C(N1CCOCC1)N1c2ccccc2C=Cc2ccccc21 | ≥ 100 | 50 |  |  |  |
| NC(=O)N1c2ccccc2CC(=O)c2ccccc21 [OXCARBAZEPINE] | > 10 |  |  | 10 |  |
| CN(C)CCN(C)C(=O)N1c2ccccc2C=Cc2ccccc21 | ≥ 100 | 42 |  |  |  |
| O=C(NC1CCC(O)CC1)N1c2ccccc2C=Cc2ccccc21 (stereo not given) | > 20 |  |  |  | 0 |
| NC(=O)N1c2ccccc2C=Cc2cc(F)ccc21 | > 100 | 11 |  |  |  |
| COc1ccc2c(c1)N(C(N)=O)c1ccccc1C=C2 | > 100 | 30 |  |  |  |
| NC(=O)N1c2ccccc2C=Cc2ccccc21 [CARBAMAZEPINE] | > 100 | 35 |  |  |  |
| CNC(=O)N1c2ccccc2C=Cc2ccccc21 | ≥ 100 | 47 |  |  |  |
| NC(=O)N1c2ccccc2C2OC2c2ccccc21 (stereo not given) [CARBAMAZEPINE EPOXIDE] | > 10 |  |  | 1 |  |

Now from value to compound:

| IC50 [1] [µM] | inhibition [2] [%] | inhibition [3] [%] | inhibition [4] [%] | inhibition [5] [%] | Compound |
| --- | --- | --- | --- | --- | --- |
| 52.5 |  |  |  |  | CCN(CC)C(=O)N1c2ccccc2C=Cc2cccc(C(=O)N(C(C)C)C(C)C)c21 |
| 27.4 | 83 |  |  |  | COc1ccc(CCNC(=O)N2c3ccccc3C=Cc3ccccc32)cc1 |
| 15.3 | 39 |  |  |  | CN(C)c1ccc2c(c1)N(C(N)=O)c1ccccc1C=C2 |
| 72.8 |  | 99 |  |  | NC(=O)N1c2ccccc2C=Cc2ccc(O)cc21 |
| 23.3 | 75 |  |  |  | O=C(c1ccccc1)N1c2ccccc2C=Cc2ccccc21 |
| > 10 |  |  | 11 |  | NC1CCC(NC(=O)N2c3ccccc3C=Cc3ccccc32)CC1 (stereo not given) |
| 51.4 | 91 |  |  |  | NC(=O)N1c2ccccc2C=Cc2c1ccc1ccccc21 |
| 100 | 52 |  |  |  | CCN(CC)C(=O)N1c2ccccc2C=Cc2ccncc21 |
| 100 | 58 |  |  |  | CC(C)COC(=O)N1c2ccccc2C=Cc2ccccc21 |
| > 10 |  |  | 12 |  | NC(=O)N1c2ccccc2C=C(N)c2ccccc21 |
| 36.9 | 80 |  |  |  | CNC1=Cc2ccccc2N(C(N)=O)c2ccccc21 |
| 13.8 | 92 |  |  |  | CC(C)(C)NC(=O)N1c2ccccc2C=Cc2ccccc21 |
| 146 |  | 82 |  |  | NC(=O)N1c2ccccc2C=Cc2cc(O)ccc21 |
| 36.2 | 107 |  |  |  | O=C(NCCc1ccccc1)N1c2ccccc2C=Cc2ccccc21 |
| 54.6 | 72 |  |  |  | NC(=O)N1c2ccccc2C=Cc2ccc(C(F)(F)F)cc21 |
| 30.6 | 74 |  |  |  | CC(C)N(C(=O)c1cccc2c1Nc1ccccc1C=C2)C(C)C |
| 100 | 54 |  |  |  | CN(C)CCCNC(=O)N1c2ccccc2C=Cc2ccccc21 |
| 100 | 51 |  |  |  | COC(=O)N1c2ccccc2C=Cc2ccccc21 |
| 19.2 | 47 |  |  |  | CC(C)NC(=O)N1c2ccccc2C=Cc2ccccc21 |
| 100 | 49 |  |  |  | O=C(Nc1ccccc1)N1c2ccccc2C=Cc2ccccc21 |
| 6.02 |  |  | 73 |  | O=C(OCc1ccccc1)N1c2ccccc2C=Cc2ccccc21 |
| 78.9 | 75 |  |  |  | O=C(NCc1ccccc1)N1c2ccccc2C=Cc2ccccc21 |
